Measurements: ChEMBL document CHEMBL4390637, “Design, synthesis and biological evaluation of novel inhibitors against cyanobacterial pyruvate dehydrogenase multienzyme complex E1” (Bioorg Med Chem, 2019)
pEC50, pIC50: −log10 of the molar value.

Key:
[1] = system: Synechocystis sp. PCC 6803; test: Inhibition of Synechocystis sp. PCC6803 PDHC-E1 expressed in Escherichia coli BL-21 (DE3) at 100 uM using 6-DCIP and pyruvate incubated for 5 mins relative to untreated control
In short: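 His-tagged Cy-PDHc E1 co-expressed with GroEL/GroES in E. coli BL-21 (DE3), Ni-NTA purified. Mix: 50 mM K3PO4 pH 7.2, 0.375 mM DCIP, 0.1 mg/ml enzyme, 200 µM ThDP, compound 100 μM; preincubated 5 min at 37 °C, reaction started with saturating pyruvate; percent inhibition reported.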

[2] = Inhibition of Synechocystis sp. PCC6803 PDHC-E1 expressed in Escherichia coli BL-21 (DE3) using 6-DCIP and pyruvate incubated for 5 mins; parameters: species or system Synechocystis sp. PCC 6803
In short: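 Recombinant Cy-PDHc E1 (E. coli BL-21 (DE3) with GroEL/GroES chaperones, Ni-NTA purified) assayed by DCIP reduction in 50 mM K3PO4 pH 7.2, 0.375 mM DCIP, 0.1 mg/ml enzyme, 200 µM ThDP plus inhibitor, 5 min at 37 °C before saturating pyruvate; IC50 values as means ± SD, n = 3.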

Microcystis aeruginosa = test: Growth inhibition of Microcystis aeruginosa FACHB905 incubated for 7 days; assay type: functional, organism-based
In short: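 Cyanobacteria grown in BG11 medium at 28 °C on a 12 h light/12 h dark cycle for 7 days to logarithmic phase. A 1% inoculum was transferred into fresh medium containing compound at different concentrations and cultured 7 days. OD680 was read, then inhibition rate and EC50 were calculated. Values are means, n = 3.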

[3] = system: Synechocystis sp. PCC 6803; test: Growth inhibition of Synechocystis sp. PCC6803 incubated for 7 days; assay type: functional, organism-based
Sus scrofa = species on record: Sus scrofa; test: Inhibition of porcine PDHc-E1 at 100 uM using MTT and phenazine methosulfate incubated for 3 mins relative to untreated control
In short: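 Porcine PDHc E1 activity followed by MTT reduction at 566 nm. Mix: 1.0 mM MgCl2, 0.2 mM ThDP, 0.5 mM MTT, 6.5 mM PMS, 50 mM K3PO4 pH 7.0, 0.75 mg/mL enzyme, compound at 100 μM final; 3 min at 37 °C, then 2 mM sodium pyruvate added to start; percent inhibition reported.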

[4] = Microcystis aeruginosa, FACHB905, 168 h
[5] = Synechocystis sp. PCC 6803, 168 h

| Compound | inhibition [1] [%] | pIC50 [2] | pEC50 (Microcystis aeruginosa; [4]) | pEC50 [3, 5] | inhibition (Sus scrofa) [%] | pEC50 (Microcystis aeruginosa) | pEC50 [3] |
| --- | --- | --- | --- | --- | --- | --- | --- |
| Cc1ncc(Cn2cc(COc3ccc(F)cc3)nn2)c(N)n1 | 16.2 | < 4.00 | < 4.00 | < 4.00 | – | – | – |
| Cc1ncc(Cn2nnc(COC(=O)c3ccc(F)cc3)c2I)c(N)n1 | 95.4 | 5.79 | 6.11 | 6.08 | 15.3 | – | – |
| Cc1ncc(Cn2nnc(COC(=O)c3ccc(Cl)cc3)c2I)c(N)n1 | 95.6 | 5.63 | 5.97 | 6.05 | – | – | – |
| Cc1ncc(Cn2nnc(COC(=O)c3ccccc3Cl)c2I)c(N)n1 | 98.9 | 5.83 | 6.05 | 5.93 | 9.5 | – | – |
| Cc1ncc(Cn2cc(COC(=O)c3ccccc3Cl)nn2)c(N)n1 | 97.8 | 5.47 | 5.84 | 5.61 | 7.31 | – | – |
| Cc1ncc(Cn2cc(COC(=O)c3ccc([N+](=O)[O-])cc3)nn2)c(N)n1 | 95.7 | 5.45 | 5.88 | 5.79 | 13.5 | – | – |
| Cc1ncc(Cn2nnc(COC(=O)c3ccc([N+](=O)[O-])cc3)c2I)c(N)n1 | 99.2 | 5.77 | 6.02 | 5.96 | 10.4 | – | – |
| Cc1ncc(Cn2cc(COC(=O)c3ccc(Cl)cc3)nn2)c(N)n1 | 94.2 | 5.45 | 5.95 | 5.65 | – | – | – |
| Cc1ccc(C(=O)OCc2nnn(Cc3cnc(C)nc3N)c2I)cc1 | 97.1 | 5.73 | 6.07 | 5.94 | – | – | – |
| Cc1ncc(Cn2cc(COC(=O)c3ccc(F)cc3)nn2)c(N)n1 | 99.5 | 5.41 | 5.91 | 5.68 | 17.8 | – | – |
| Cc1ncc(Cn2cc(COc3ccccc3)nn2)c(N)n1 | 19 | < 4.00 | < 4.00 | < 4.00 | – | – | – |
| Cc1ncc(Cn2nnc(COC(=O)c3cccc(Cl)c3)c2I)c(N)n1 | 98.7 | 5.75 | 6.13 | 5.94 | 5.13 | – | – |
| Cc1ncc(Cn2nnc(COC(=O)c3ccccc3)c2I)c(N)n1 | 96.5 | 5.71 | 6.00 | 5.84 | 21 | – | – |
| Cc1ncc(Cn2cc(COC(=O)c3ccccc3)nn2)c(N)n1 | 95.5 | 5.45 | 5.93 | 5.78 | 15.9 | – | – |
| Cc1ncc(Cn2cc(COC(=O)c3cccc(Cl)c3)nn2)c(N)n1 | 93.2 | 5.43 | 5.89 | 5.74 | 9.62 | – | – |
| Cc1ncc(Cn2cc(COc3ccc(Cl)cc3)nn2)c(N)n1 | 29.6 | < 4.00 | < 4.00 | < 4.00 | – | – | – |
| CUPRIC SULFATE | – | – | – | – | – | 5.75 | 5.83 |
| Cc1ncc(Cn2cc(COc3ccc([N+](=O)[O-])cc3)nn2)c(N)n1 | 8.64 | < 4.00 | < 4.00 | < 4.00 | – | – | – |
| Cc1ccc(C(=O)OCc2cn(Cc3cnc(C)nc3N)nn2)cc1 | 95.3 | 5.35 | 5.92 | 5.84 | – | – | – |
